Each structure is given as a SMILES string. Calls of active or inactive are those of the source.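 How the source made its calls: active means membrane recruitment of a green fluorescent kinase sensor scored by eye at 30% or more; inactive means the rest.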

The target of this experiment is G-protein coupled receptor 55 (Homo sapiens) (UniProt Q9Y2T6). Kind of experiment: GPR55 agonists inducing PKCbII-GFP membrane recruitment, SAR follow-up, imaging, HEK293 (AID 463192). An outline of the steps:
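Assay system: HEK293 cells transiently expressing wild-type human GPR55 and PKC βII-GFP biosensor / Buffer or medium: serum-free MEM / Compound dosing: four-point compound series, 10 nM to 10 µM final, duplicate / Timing: 15 min compound exposure at 37 °C / Detection: fluorescence microscopy of fixed cells, scored by eye / Replicates: duplicate wells per compound dose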

Sequence of G-protein coupled receptor 55 (Homo sapiens) (Q9Y2T6 whole entry, looked up): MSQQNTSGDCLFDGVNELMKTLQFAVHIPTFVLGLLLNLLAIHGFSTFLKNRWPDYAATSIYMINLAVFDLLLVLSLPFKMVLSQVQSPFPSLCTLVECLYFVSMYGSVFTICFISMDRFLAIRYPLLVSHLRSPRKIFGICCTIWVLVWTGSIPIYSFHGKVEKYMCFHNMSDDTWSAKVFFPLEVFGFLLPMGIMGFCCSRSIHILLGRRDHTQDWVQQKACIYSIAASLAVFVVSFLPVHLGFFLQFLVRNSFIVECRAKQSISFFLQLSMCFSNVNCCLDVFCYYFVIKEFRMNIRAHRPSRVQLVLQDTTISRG

As for `Cc1occc1C(=O)Nc1ccc(OCc2ccccc2)cc1`, the outcome is “active; +++”.

Regarding `CC(C)Oc1ccc(S(=O)(=O)N2CCOCC2)cc1NC(=O)c1ccc(N2CCCC2=O)cc1`, the outcome was “active; +++”.

For `Cc1cccc(N2CCN(C(=O)c3cc(S(=O)(=O)N(C)C)ccc3N3CCCC3)CC2)c1C`, the outcome was “active; +++”.

As to `COc1ccc(-c2csc(NC(=O)CSc3nnc4c(C)cc5ccccc5n34)n2)cc1`, the outcome is “active; +++”.

For `COc1ccc(S(=O)(=O)N2CCOCC2)cc1NC(=O)c1cc2c(s1)CCCC2`, the outcome is “active; +++”.

In the case of `COc1ccc2cc(C)c3nnc(SCC(=O)Nc4nc(-c5ccc(F)cc5)cs4)n3c2c1`, the outcome was “active; +++”.

`COc1ccccc1/C=C/C(=O)NC(=S)Nc1ccc(S(=O)(=O)N(C)c2ccccc2)cc1`: the outcome was “active; +++”.

On to `CN(C)S(=O)(=O)c1ccc(N2CCCC2)c(C(=O)N2CCN(c3ccc([N+](=O)[O-])cc3)CC2)c1`, for which the outcome is “active; +++”.

As for `CCCN(CCC)Cc1c(C(=O)NN=Cc2c[nH]c3ccccc23)nnn1-c1nonc1N`, the outcome is “active; +++”.
